Data as given in the RNAGym collection of RNA variant scans (doi:10.1038/s41586-018-0170-7).

B1: tRNA (parent)
chain: GUUCCGUUGGCGUAAUGGUAACGCGUCUCCCUCCUAAGGAGAAGACUGCGGGUUCGAGUCCCGUACGGAACG

Variants of: B1
Assay: yeast fitness, log relative to wild type (ln ratio); higher = fitter; tRNA-Arg(CCU), competitive growth, 37 C, 1 M NaCl
How it was run: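 BY4742 cells without the chromosomal tRNA-Arg(CCU) gene carried a combinatorial variant library on a HIS3 centromeric plasmid, from two independent transformations. After 4 generations in SC-HIS at 30 °C, pools spent ~6.5 generations (~26.5 h) in SC-HIS 1M NaCl at 37 °C, giving three outputs per input, and 125 bp paired-end Illumina reads counted the variants. Fitness is the natural log of each genotype's generations over the wild type's, with generations taken as OD-scaled log2 output/input frequency weighted by inverse variance across replicates.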

| Variant | yeast fitness (ln) |
| --- | --- |
| U2G C27U C46U C66U A70U C71U | -0.308 |
| U2G G6A A43C C46U C66A A69G A70U | -0.0569 |
| U2G C46U C66U A69G | -0.119 |
| U2G C27U A70G C71U | -0.178 |
| U2G C27U C46U A70G C71U | -0.216 |
| U2G C27U A43C C46U C66A A70U C71U | -0.262 |
| U2G G6A A43C C46U C66U A69G A70G C71U | -0.229 |
| U2G G6A C27U A43C C46U C66A A69G A70U C71U | -0.65 |
| U2G C27U C66A A70G C71U | -0.201 |
| U2G C27U C66U A69G A70G C71U | -0.264 |
| U2G C27U A70U C71U | -0.0745 |
| U2G C27U C66A A70G | -0.128 |
| U2G C27U C66A A70U | -0.0765 |
| U2G C27U C66U A69G A70U C71U | -0.433 |
| U2G C66U A70G C71U | -0.121 |
| U2G G6A A43C | -0.0921 |
| U2G C27U A69G A70G C71U | -0.178 |
| U2G C27U C46U A70U C71U | -0.0474 |
| U2G C27U C71U | -0.0721 |
| U2G C71U | -0.0549 |
| U2G G6A A43C C66A A69G A70U C71U | -0.329 |

| Variant | yeast fitness (ln) |
| --- | --- |
| U2G G6A A43C C66U A69G A70U C71U | -0.407 |
| U2G G6A C27U A43C C66A A70U C71U | -0.473 |
| U2G G6A C27U A43C A70U | -0.119 |
| U2G G6A C27U A43C A70G | -0.186 |
| U2G G6A C27U A43C A69G A70U C71U | -0.502 |
| U2G G6A A70U C71U | -0.107 |
| U2G G6A C27U A43C C46U C66U A69G C71U | -0.377 |
| U2G G6A C27U C46U | -0.0462 |
| U2G C27U C46U C66A C71U | -0.163 |
| U2G G6A C27U A69G A70G C71U | -0.245 |
| U2G C27U C46U A70G | -0.0813 |
| U2G C27U C46U A70U | -0.00918 |
| U2G G6A C27U A43C C46U C66U A69G A70G C71U | -0.289 |
| U2G G6A C27U A43C C66U A69G A70U C71U | -0.434 |
| U2G C46U A69G A70G C71U | -0.184 |
| U2G G6A C27U A43C C46U C71U | -0.134 |
| U2G G6A A43C C46U A70G C71U | -0.209 |
| U2G C46U C66A A69G C71U | -0.191 |
| U2G C27U A43C C46U C66U A70U C71U | -0.265 |
| U2G G6A C27U C46U A69G | -0.149 |
| U2G C27U A43C C46U A70U | -0.00371 |

| Variant | yeast fitness (ln) |
| --- | --- |
| U2G C27U A43C C46U C66U A70G | -0.161 |
| U2G C27U A43C C46U C66U A70U | -0.271 |
| U2G G6A A43C C46U C71U | -0.151 |
| U2G C66U A69G C71U | -0.213 |
| U2G G6A C27U A43C C46U C66A A69G C71U | -0.283 |
| U2G C27U C66A A69G A70G | -0.15 |
| U2G C27U C66A A69G A70U | -0.155 |
| U2G C27U A43C C66A A69G A70U C71U | -0.477 |
| U2G G6A C27U A43C A69G C71U | -0.391 |
| U2G G6A C27U A43C C46U A69G A70U | -0.159 |
| U2G G6A C27U A43C C46U A69G A70G | -0.183 |
| U2G G6A C27U A43C A69G A70G | -0.168 |
| U2G G6A C27U A43C A69G A70U | -0.279 |
| U2G C66U A69G | -0.195 |
| U2G G6A C27U A43C C46U A70G C71U | -0.201 |
| U2G C46U A70G | -0.0123 |
| U2G C46U A70U | -0.00122 |
| U2G G6A A43C C71U | -0.195 |
| U2G C66A A69G A70U C71U | -0.291 |
| U2G C46U C66U A70G C71U | -0.115 |
| U2G C27U A43C C66A A69G A70G | -0.42 |

| Variant | yeast fitness (ln) |
| --- | --- |
| U2G C27U A43C C66A A69G A70U | -0.291 |
| U2G C46U | -0.0208 |
| U2G C27U A43C C46U C66A A69G A70G C71U | -0.183 |
| U2G C66A A70G C71U | -0.168 |
| U2G C27U C66U A70U C71U | -0.281 |
| U2G C46U C66A A70U | -0.0904 |
| U2G C46U C66A A70G | -0.0687 |
| U2G C27U C46U C66U A69G | -0.211 |
| U2G G6A A43C C46U C66A | -0.141 |
| U2G G6A A43C C46U C66U | -0.147 |
| U2G C46U A70G C71U | -0.284 |
| U2G G6A C27U A69G A70U C71U | -0.383 |
| U2G C46U C66U A69G A70U C71U | -0.349 |
| U2G G6A C27U A43C C66A A70G C71U | -0.23 |
| U2G C27U C46U C66U A70U | -0.0345 |
| U2G C27U C46U C66U A70G | -0.117 |
| U2G G6A A43C A69G A70G | -0.185 |
| U2G G6A A43C A69G A70U | -0.171 |
| U2G G6A C27U A43C C66A A70G | -0.195 |
| U2G G6A C27U A43C C66A A70U | -0.176 |
| U2G C27U A43C C71U | -0.157 |
